Measured values of several laboratories.
Each line is one published result; the experiments were not run side by side.
Target: Ephrin type-A receptor 1 (EPHA1, Homo sapiens, UniProt P21709)
Residues used in one study (P21709 1-976): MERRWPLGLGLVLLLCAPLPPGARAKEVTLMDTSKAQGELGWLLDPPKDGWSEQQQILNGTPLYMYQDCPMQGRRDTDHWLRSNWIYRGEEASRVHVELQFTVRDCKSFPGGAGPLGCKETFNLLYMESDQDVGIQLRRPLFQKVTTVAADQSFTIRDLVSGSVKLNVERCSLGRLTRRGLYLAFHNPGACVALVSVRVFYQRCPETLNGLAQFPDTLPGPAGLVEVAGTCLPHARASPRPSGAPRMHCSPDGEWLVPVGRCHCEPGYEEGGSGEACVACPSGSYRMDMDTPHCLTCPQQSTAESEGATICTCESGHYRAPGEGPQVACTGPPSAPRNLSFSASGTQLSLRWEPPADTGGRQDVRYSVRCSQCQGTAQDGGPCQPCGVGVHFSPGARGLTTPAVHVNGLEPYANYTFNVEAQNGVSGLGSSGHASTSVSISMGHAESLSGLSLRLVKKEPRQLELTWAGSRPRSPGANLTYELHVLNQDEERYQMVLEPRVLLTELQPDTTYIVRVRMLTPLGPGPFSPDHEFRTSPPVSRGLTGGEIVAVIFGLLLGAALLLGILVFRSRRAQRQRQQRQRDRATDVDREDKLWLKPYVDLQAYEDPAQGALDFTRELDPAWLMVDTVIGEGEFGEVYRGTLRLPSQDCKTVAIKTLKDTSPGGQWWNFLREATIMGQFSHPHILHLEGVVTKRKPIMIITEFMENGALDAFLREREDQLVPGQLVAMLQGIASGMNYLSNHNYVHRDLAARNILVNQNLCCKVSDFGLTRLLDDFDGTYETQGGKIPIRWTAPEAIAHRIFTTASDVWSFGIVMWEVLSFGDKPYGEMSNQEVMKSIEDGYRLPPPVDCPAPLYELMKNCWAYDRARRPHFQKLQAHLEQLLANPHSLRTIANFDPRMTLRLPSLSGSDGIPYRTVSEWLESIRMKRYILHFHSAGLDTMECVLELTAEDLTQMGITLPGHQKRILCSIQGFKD

O=C1NC(=O)c2cc(Nc3ccc(F)cc3)c(Nc3ccc(F)cc3)cc21
remaining signal (cell-free assay; 0.5 µM): 97.4%

Nc1ncnc2occ(-c3ccc(NC(=O)Nc4cc(C(F)(F)F)ccc4F)cc3)c12
remaining signal (cell-free assay; 20 µM): 0.5%

CCN(CC)CCNC(=O)c1c(C)[nH]c(/C=C2\C(=O)Nc3ccc(F)cc32)c1C
inhibition (enzyme activity, inhibitor; 10 µM): 62%

CNC(=O)c1cc2c(Oc3ccc(NC(=O)C4(C(=O)Nc5ccc(F)cc5)CC4)cc3)ccnc2cc1OC
inhibition (enzyme activity, inhibitor, radiometric; 1 µM): 90%

COc1cc(-c2cc(-c3ccc(N4CCNCC4)cc3)cnc2C)cc(OC)c1OC
inhibition (enzyme activity, inhibitor; 1 µM): 16%

CC(C)(C)c1nc(-c2cccc(NS(=O)(=O)c3c(F)cccc3F)c2F)c(-c2ccnc(N)n2)s1
remaining activity (enzyme activity, inhibitor, radiometric; 1 µM): 81%

CNC(=O)c1cc(Oc2ccc(NC(=O)Nc3ccc(Cl)c(C(F)(F)F)c3)cc2)ccn1
inhibition (enzyme activity, inhibitor; 10 µM): 94%

O=C(N[C@H]1CCCCC/C=C\C2C[C@@]2(C(=O)O)NC(=O)[C@@H]2C[C@@H](Oc3ccncc3)CN2C1=O)OC1CCCC1 (some centres unmarked)
remaining binding (cell-free assay, competition with immobilised ligand; 1 µM): 90%

CCN(CC)c1ccc(C2=NNC(=O)CC2C)cc1[N+](=O)[O-] (centres unmarked)
remaining activity (enzyme activity, inhibitor; 10 µM): 112%

CCS(=O)(=O)c1cc2cc(C[C@](O)(CC(C)(C)c3ccc(F)cc3C(N)=O)C(F)(F)F)[nH]c2cn1
remaining binding (cell-free assay, competition with immobilised ligand; 1 µM): 100%

Oc1cccc(-c2nc(N3CCOCC3)c3oc4ncccc4c3n2)c1
remaining signal (cell-free assay; 0.5 µM): 87.8%

COc1ccc2c(c1)O[C@H](c1ccc(OC)c(OC)c1)C[C@@H]2NC(=O)C1(c2ccc3c(c2)OC(F)(F)O3)CC1
remaining binding (cell-free assay, competition with immobilised ligand; 1 µM): 88%

CC(C)(O)[C@H]1CC[C@H](Nc2ccc3ncc(-c4cccc(C(F)(F)F)c4)n3n2)CC1
remaining activity (enzyme activity, inhibitor; 1 µM): 99.6%

CS(=O)(=O)N1CCCC(NC(=O)[C@H](CCC2CCCCC2)NC(=O)c2ccc(CNc3ncnc4c3nnn4-c3ccccc3)cc2)C1 (some centres unmarked)
remaining binding (cell-free assay, competition with immobilised ligand; 0.1 µM): 95%

O=C(Nc1cnn(-c2csc(C(=O)NC3COC3)c2)c1)Nc1c(F)cccc1Cl
remaining activity (enzyme activity, inhibitor; 5 µM): 88.4%

O=C(NCCCC1CCCCC1)c1ccc(CNC(=O)c2cnn(-c3ccccc3)c2C(F)(F)F)cc1
remaining binding (cell-free assay, competition with immobilised ligand; 0.1 µM): 100%

c1ccc(CNc2nc(N3CCOc4ccccc43)nc3c2CCCC3)cc1
inhibition (target engagement in cells, inhibitor, chemoproteomics; 20 mM): -26.1%
